Values after ≈ are worked out from the molar mass of the structure shown.
Experiments:
[1] = system: Mycobacterium tuberculosis; experiment: In vitro activity against Mycobacterium. tuberculosis (strain type-ATCC 35828)at pH 6.6; type: functional
How it was run: (§1)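 Twofold serial dilutions (200–3.12 µg/mL) in 7H10 agar with 10% OADC enrichment at pH 6.6, in compartmented plates. Plates were stored at 4 °C and used within 24–48 h. A no-drug compartment served as control for each isolate. Plates were incubated for 4 weeks at 37 °C. MIC was the lowest concentration giving 99% (2 log) growth inhibition.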

[2] = system: Mycobacterium kansasii; experiment: In vitro activity against Mycobacterium. kansasii (strain type-SWK).at pH 5.8; type: functional
How it was run: (§2)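 Pyrazinamide-resistant isolate SWK tested on Middlebrook 7H10 agar plus 10% OADC adjusted to pH 5.8. Compartmented plates hold 2-fold dilutions from 200 to 3.12 µg/mL, prepared 24–48 h before use and kept at 4 °C, with a drug-free compartment. Incubation was 37 °C for 4 weeks. MIC is the lowest level causing 99% (2 log) growth inhibition.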

[3] = system: Mycobacterium kansasii; experiment: In vitro activity against Mycobacterium. kansasii (strain type-SWK).at pH 6.6; type: functional
How it was run: (§3)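 MIC for pyrazinamide-resistant isolate SWK by agar dilution in Middlebrook 7H10 with 10% OADC at pH 6.6. Serial 2-fold dilutions run 200–3.12 µg/mL in compartmented plates prepared 24–48 h in advance and stored at 4 °C. A drug-free control is included. Plates were held at 37 °C for 4 weeks. The endpoint is 99% (2 log) inhibition of growth.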

[4] = system: Mycobacterium tuberculosis; experiment: In vitro activity against Mycobacterium. tuberculosis (strain type-H37Rv) at pH 5.8; type: functional; conditions: Mycobacterium tuberculosis; read-out: MIC
[5] = system: Mycobacterium tuberculosis; experiment: In vitro activity against Mycobacterium. tuberculosis (strain type-H37Rv) at pH 6.6; type: functional; conditions: Mycobacterium tuberculosis; read-out: MIC
[6] = system: Mycobacterium tuberculosis; experiment: In vitro activity against Mycobacterium. tuberculosis (strain type-ATCC 35828)at pH 5.8; type: functional
How it was run: (§4)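 Middlebrook 7H10 agar plus 10% OADC at pH 5.8 in compartmented plates, with serial twofold dilutions from 200 to 3.12 µg/mL. Plates were prepared 24–48 h before use and stored at 4 °C. A drug-free compartment was included per isolate. Incubation was 37 °C for 4 weeks. MIC was the lowest level producing 99% (2 log) inhibition of growth.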

[7] = system: Mycobacterium tuberculosis; experiment: In vitro activity against Mycobacterium strain ATCC 35828 (Mycobacterium tuberculosis); type: functional
How it was run: (§5)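 Agar dilution in compartmented plates of Middlebrook 7H10 agar with 10% OADC, adjusted to pH 5.8 or pH 6.6. Twofold compound dilutions spanned 200–3.12 µg/mL. Plates were made 24–48 h ahead and held at 4 °C. MIC (µg/mL) was the lowest concentration giving 99% (2 log) growth inhibition.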

[8] = system: Mycobacterium tuberculosis; experiment: In vitro activity against Mycobacterium strain BAK (Mycobacterium tuberculosis); type: functional; conditions: Mycobacterium tuberculosis; read-out: MIC
[9] = system: Mycobacterium tuberculosis; experiment: In vitro activity against Mycobacterium strain BUR (Mycobacterium tuberculosis); type: functional; how it was run: as §5
[10] = system: Mycobacterium tuberculosis; experiment: In vitro activity against Mycobacterium. tuberculosis (strain type-BUR)at pH 5.8; type: functional
[11] = system: Mycobacterium tuberculosis; experiment: In vitro activity against Mycobacterium strain CES (Mycobacterium tuberculosis); type: functional; how it was run: as §5
[12] = system: Mycobacterium tuberculosis; experiment: In vitro activity against Mycobacterium strain DOL (Mycobacterium tuberculosis); type: functional; conditions: Mycobacterium tuberculosis; read-out: MIC
[13] = system: Mycobacterium tuberculosis; experiment: (§6) In vitro activity against Mycobacterium strain DOU (Mycobacterium tuberculosis); type: functional; how it was run: as §5
[14] = system: Mycobacterium kansasii; experiment: In vitro activity against Mycobacterium. kansasii (strain type-SWK)at pH 6.6; type: functional; how it was run: as §3
[15] = system: Mycobacterium kansasii; experiment: In vitro activity against Mycobacterium. kansasii (strain type-SWK)at pH 5.8; type: functional; how it was run: as §2
[16] = system: Mycobacterium kansasii; experiment: In vitro activity against Mycobacterium strain SWK (Mycobacterium kansasii); type: functional
How it was run: (§7)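 Agar dilution MIC against pyrazinamide-resistant clinical isolates on Middlebrook 7H10 agar with 10% OADC at pH 5.8 or pH 6.6. Serial 2-fold dilutions span 200–3.12 µg/mL in compartmented plates made 24–48 h ahead and stored at 4 °C. Each isolate has a drug-free control. Plates were incubated at 37 °C for 4 weeks. MIC is the lowest concentration giving 99% (2 log) growth inhibition.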

[17] = system: Mycobacterium tuberculosis; experiment: In vitro activity against Mycobacterium strain ING (Mycobacterium tuberculosis); type: functional; how it was run: as §5
[18] = system: Mycobacterium tuberculosis; experiment: In vitro activity against Mycobacterium strain LEL (Mycobacterium tuberculosis); type: functional
[19] = system: Mycobacterium tuberculosis; experiment: In vitro activity against Mycobacterium strain MCQ (Mycobacterium tuberculosis); type: functional; how it was run: as §5
[20] = system: Mycobacterium tuberculosis; experiment: In vitro activity against Mycobacterium strain SMA (Mycobacterium tuberculosis); type: functional
[21] = system: Mycobacterium tuberculosis; experiment: In vitro activity against Mycobacterium strain WOO (Mycobacterium tuberculosis); type: functional; how it was run: as §5
[22] = system: Mycobacterium tuberculosis; experiment: In vitro activity against Mycobacterium strain GLA (Mycobacterium tuberculosis)
[23] = system: Mycobacterium tuberculosis; experiment: In vitro activity against Mycobacterium strain DUB (Mycobacterium tuberculosis); type: functional
[24] = system: Mycobacterium kansasii; experiment: In vitro activity against Mycobacterium strain SCH (Mycobacterium kansasii); type: functional; how it was run: as §7
[25] = system: Mycobacterium tuberculosis; experiment: In vitro activity against Mycobacterium. tuberculosis (strain type-BUR)at pH 6.6; type: functional; how it was run: as §1
[26] = system: Mycobacterium tuberculosis; experiment: In vitro inhibitory activity against Mycobacterium strain BUR (Mycobacterium tuberculosis)
[27] = system: Mycobacterium tuberculosis; experiment: (§8) In vitro inhibitory activity against Mycobacterium tuberculosis (strain type-BUR) at pH 5.8
[28] = system: Mycobacterium tuberculosis; experiment: In vitro activity against Mycobacterium strains on DOL (Mycobacterium tuberculosis)
[29] = system: Mycobacterium tuberculosis; experiment: In vitro inhibitory activity against Mycobacterium tuberculosis (strain type-ATCC 35828) at pH 5.8; type: functional; how it was run: as §4
[30] = system: Mycobacterium tuberculosis; experiment: In vitro inhibitory activity against Mycobacterium tuberculosis (strain type-ATCC 35828)at pH 6.6; type: functional; how it was run: as §1
[31] = system: Mycobacterium tuberculosis; experiment: In vitro inhibitory activity against Mycobacterium strain DUB (Mycobacterium tuberculosis)
[32] = system: Mycobacterium tuberculosis; experiment: In vitro inhibitory activity against Mycobacterium strain GLA (Mycobacterium tuberculosis); type: functional; how it was run: as §5
[33] = system: Mycobacterium kansasii; experiment: In vitro activity inhibitory against Mycobacterium. kansasii (strain type-SWK) at pH 5.8; type: functional; how it was run: as §2
[34] = system: Mycobacterium kansasii; experiment: In vitro inhibitory activity inhibitory against Mycobacterium. kansasii (strain type-SWK) at pH 6.6; type: functional; how it was run: as §3
[35] = system: Mycobacterium tuberculosis; experiment: In vitro inhibitory activity against Mycobacterium tuberculosis (strain type-H37Rv) at pH 6.6; type: functional
[36] = system: Mycobacterium tuberculosis; experiment: In vitro inhibitory activity against Mycobacterium tuberculosis (strain type-BUR) at pH 6.6; type: functional; how it was run: as §1
[37] = system: Mycobacterium tuberculosis; experiment: In vitro inhibitory activity against Mycobacterium tuberculosis (strain type-H37Rv) at pH 5.8; type: functional; how it was run: as §4
[38] = system: Mycobacterium tuberculosis; experiment: In vitro inhibitory activity against Mycobacterium strain LEL (Mycobacterium tuberculosis); type: functional; how it was run: as §5
[39] = system: Mycobacterium tuberculosis; experiment: In vitro inhibitory activity against Mycobacterium strain MCQ (Mycobacterium tuberculosis)
[40] = system: Mycobacterium tuberculosis; experiment: In vitro activity against Mycobacterium strains on SMA (Mycobacterium tuberculosis)
[41] = system: Mycobacterium tuberculosis; experiment: In vitro inhibitory activity against Mycobacterium strain WOO (Mycobacterium tuberculosis)
[42] = system: Mycobacterium tuberculosis; experiment: as §6
[43] = system: Mycobacterium tuberculosis; experiment: In vitro inhibitory activity against Mycobacterium strain ING (Mycobacterium tuberculosis); type: functional; how it was run: as §5
[44] = system: Mycobacterium tuberculosis; experiment: In vitro inhibitory activity against Mycobacterium strains on BAK (Mycobacterium tuberculosis)
[45] = system: Mycobacterium tuberculosis; experiment: as §8; type: functional; how it was run: as §4
[46] = system: Mycobacterium tuberculosis; experiment: In vitro inhibitory activity against Mycobacterium tuberculosis (strain type-ATCC 35828) at pH 6.6; type: functional; how it was run: as §1
[47] = system: Mycobacterium kansasii; experiment: In vitro inhibitory activity against Mycobacterium kansasii (strain type-SWK) at pH 6.6; type: functional; how it was run: as §3
[48] = system: Mycobacterium kansasii; experiment: In vitro inhibitory activity against Mycobacterium kansasii (strain type-SWK) at pH 5.8; type: functional; how it was run: as §2
[49] = Mycobacterium tuberculosis, read-out: MIC

## O=C(Oc1c(F)c(F)c(F)c(F)c1F)c1cnccn1
[1]
  MIC: 100 µg/mL (≈ 345 µM)
[2]
  MIC: 25 µg/mL (≈ 86.2 µM)
[3]
  MIC: > 200 µg/mL
[4]
  MIC: 12.5 µg/mL (≈ 43.1 µM)
[5]
  MIC: 100 µg/mL (≈ 345 µM)
[6]
  MIC: 12.5 µg/mL (≈ 43.1 µM)

## C=CCOC(=O)c1cnccn1
[7]
  MIC: 6.25 µg/mL (≈ 38.1 µM)
[8]
  MIC: 3.12 µg/mL (≈ 19 µM)
[9]
  MIC: 6.25 µg/mL (≈ 38.1 µM)
[10]
  MIC: 6.25 µg/mL (≈ 38.1 µM)
[11]
  MIC: < 3.12 µg/mL
[12]
  MIC: < 3.12 µg/mL
[13]
  MIC: 3.12 µg/mL (≈ 19 µM)
[1]
  MIC: 200 µg/mL (≈ 1220 µM)
[14]
  MIC: 12.5 µg/mL (≈ 76.1 µM)
[15]
  MIC: < 3.12 µg/mL
[16]
  MIC: 6.25 µg/mL (≈ 38.1 µM)
[4]
  MIC: < 3.12 µg/mL
[5]
  MIC: 200 µg/mL (≈ 1220 µM)
[17]
  MIC: 3.12 µg/mL (≈ 19 µM)
[18]
  MIC: 3.12 µg/mL (≈ 19 µM)
[19]
  MIC: < 3.12 µg/mL
[20]
  MIC: 3.12 µg/mL (≈ 19 µM)
[21]
  MIC: 6.25 µg/mL (≈ 38.1 µM)
[22]
  MIC: 6.25 µg/mL (≈ 38.1 µM)
[6]
  MIC: 6.25 µg/mL (≈ 38.1 µM)
[23]
  MIC: 6.25 µg/mL (≈ 38.1 µM)
[24]
  MIC: 6.25 µg/mL (≈ 38.1 µM)

## O=C(Oc1ccc(-c2ccccc2)cc1)c1cnccn1
[25]
  MIC: 50 µg/mL (≈ 181 µM)
[1]
  MIC: 100 µg/mL (≈ 362 µM)
[2]
  MIC: 25 µg/mL (≈ 90.5 µM)
[3]
  MIC: 100 µg/mL (≈ 362 µM)
[4]
  MIC: 6.25 µg/mL (≈ 22.6 µM)
[6]
  MIC: 25 µg/mL (≈ 90.5 µM)

## O=C(OCCBr)c1cnccn1
[25]
  MIC: > 200 µg/mL
[1]
  MIC: > 200 µg/mL
[3]
  MIC: > 200 µg/mL

## O=C(OC(C(F)(F)F)C(F)(F)F)c1cnccn1
[10]; [49]
  MIC: 100 µg/mL (≈ 365 µM)
[6]
  MIC: 200 µg/mL (≈ 730 µM)

## NC(=O)c1cnccn1 [PYRAZINAMIDE]
[7]
  MIC: > 200 µg/mL
[26]
  MIC: 25 µg/mL (≈ 203 µM)
[27]
  MIC: 25 µg/mL (≈ 203 µM)
[28]
  MIC: 25 µg/mL (≈ 203 µM)
[29]
  MIC: > 200 µg/mL
[30]
  MIC: > 200 µg/mL
[31]
  MIC: 50 µg/mL (≈ 406 µM)
[32]
  MIC: 12.5 µg/mL (≈ 102 µM)
[33]
  MIC: > 200 µg/mL
[34]
  MIC: > 200 µg/mL
[16]
  MIC: > 200 µg/mL
[35]
  MIC: >200 µg/mL
[36]
  MIC: 200 µg/mL (≈ 1620 µM)
[37]
  MIC: 12.5 µg/mL (≈ 102 µM)
[38]
  MIC: > 200 µg/mL
[39]
  MIC: 25 µg/mL (≈ 203 µM)
[40]
  MIC: 50 µg/mL (≈ 406 µM)
[41]
  MIC: 50 µg/mL (≈ 406 µM)
[42]
  MIC: 25 µg/mL (≈ 203 µM)
[43]
  MIC: 12.5 µg/mL (≈ 102 µM)
[24]
  MIC: > 200 µg/mL
[44]
  MIC: 50 µg/mL (≈ 406 µM)

## O=C(O)c1cnccn1 [PYRAZINOIC ACID]
[45]
  MIC: 50 µg/mL (≈ 403 µM)
[46]
  MIC: > 200 µg/mL
[29]
  MIC: 100 µg/mL (≈ 806 µM)
[47]
  MIC: > 200 µg/mL
[35]; [49]
  MIC: 200 µg/mL (≈ 1610 µM)
[36]
  MIC: > 200 µg/mL
[37]
  MIC: 50 µg/mL (≈ 403 µM)
[48]
  MIC: > 200 µg/mL

Reference: ChEMBL document CHEMBL1125418, “Antimycobacterial activity of a series of pyrazinoic acid esters” (1992)
